Experimental findings from ChEMBL document CHEMBL4513216, “Probing the Open Global Health Chemical Diversity Library for Multistage-Active Starting Points for Next-Generation Antimalarials” (ACS Infect Dis, 2020) are described below.

This data set is described as follows: Toxicity liver stage against HepG2, at 10uM. In kind it is cell-based. The arrangement: test concentration 10 uM, cell line HepG2-A16-CD81EGFP. Conditions: human, HepG2-A16-CD81EGFP cells; read-out: INHIBITION
The essentials: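 Uninfected HepG2-A16-CD81EGFP cells, 3 × 10^3 per well, 1536-well, plated on prespotted compound at 10 μM final, parasite-free screening media added to match infected plates; puromycin 10 μM positive, DMSO 0.5% negative; run in parallel with 48 h PbLuc assay at 37 °C, 5% CO2; viability by CellTiter-Glo luminescence, normalized to controls.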
In the case of `CC[C@H]1CN2CC[C@H]1C[C@@H]2CNC(=O)Nc1cc(OC)cc(OC)c1`, the cytotoxicity at 10 µM worked out at 3.39%.
Consider `CCN1CC(CN2CCOCC2)Oc2ncccc2C1=O` (stereo unspecified), for which the cytotoxicity at 10 µM was -1.1%.
For `COc1cc(C2CC(=O)Oc3cc(C)[nH]c(=O)c32)ccc1O` (stereo unspecified), the cytotoxicity at 10 µM was -8.64%.
Consider `CC(=O)CSc1sc2c(O)cc(=O)[nH]c2c1C(N)=O`, for which the cytotoxicity at 10 µM is -3.48%.
The result for `CN(C)C(=O)CNC(=O)c1cc2c(s1)CCN2S(C)(=O)=O` reads 0.793%.
The result for `O=C(NCc1cccnc1)c1nc2c(s1)CCCN2c1ncccn1` reads 8.44%; that for `COCCN1C(=O)C[C@H]2[C@H]1CCN2C(=O)c1ccc[nH]1`, 5.89%.
In the case of `COCC1CN(C(=O)Cc2cccs2)Cc2nnn(C)c21` (stereo unspecified), the cytotoxicity at 10 µM was 4.99%.
`c1cncc(N2CCOC3(CCCN(c4nncs4)C3)C2)c1` (stereo unspecified): the cytotoxicity at 10 µM stood at 6.56%.
Consider `Cc1ncsc1C(=O)N1CCc2nnc(C3CCCCN3C)n2CC1` (stereo unspecified), for which the cytotoxicity at 10 µM stood at 3.3%.
Take `CC1(c2[nH]ncc2C(N)=O)CCN(c2ncccn2)CC1`: the cytotoxicity at 10 µM is 0.462%.
Take `OCC(CO)N1CCCC(Cc2cnc(Nc3ccccn3)cn2)C1` (stereo unspecified): the cytotoxicity at 10 µM is -5.97%.
Regarding `COCCC(=O)N1Cc2ccccc2OC2(CCOCC2)C1`, the cytotoxicity at 10 µM was -2.53%.
Consider `O=C(Cc1cccs1)N1CCCCC1c1ccn2ccnc2n1` (stereo unspecified), for which the cytotoxicity at 10 µM is -6.58%.
The value for `CC(C)(N)C(=O)N1CCCC1c1cncc(Oc2ccccc2)n1` (stereo unspecified) was -6.02%; that for `Cc1cccc(CC2COCCN(Cc3nccn3C)C2)n1` (stereo unspecified) was 1.61%; that for `CN1CCC(c2cc(C(F)(F)F)n3ccnc3n2)CC1` was -9.6%.
Consider `CCS(=O)(=O)N1CCC(c2cc3n(n2)[C@@H](C(F)(F)F)C[C@@H](C)N3)CC1`, for which the cytotoxicity at 10 µM amounted to 0.436%.
As for `O=C(Cc1c[nH]c2ncccc12)NCC(O)c1ccccc1F` (stereo unspecified), the cytotoxicity at 10 µM was -3.43%.
For the compound `O=C(NCCC1CCN(CC(F)(F)F)CC1)C1CCCO1` (stereo unspecified), the cytotoxicity at 10 µM turned out to be 5.48%.
Consider `CCNC(=O)C1CCCN(c2ccc(C#N)cc2C(F)(F)F)C1` (stereo unspecified), for which the cytotoxicity at 10 µM worked out at 1.28%.
In the case of `CCSc1cncc(N2CCC(NC(=O)C3CCCCC3)CC2)n1`, the cytotoxicity at 10 µM is 16.8%.
On to `Cc1ccccc1CN1CCC(NCC2CNc3ccnn3C2)CC1` (stereo unspecified), for which the cytotoxicity at 10 µM is 0.0194%.
For the compound `N#Cc1ccc(CNC(=O)NC2CCN(CC(F)F)CC2)cc1`, the cytotoxicity at 10 µM is -6.96%.
Take `Cc1cc(C)n(C2CCCN(C(=O)c3cccc4[nH]ncc34)C2)n1` (stereo unspecified): the cytotoxicity at 10 µM stood at 6.22%.
Regarding `Cc1cc(C2CCC2)nc(N2CCC3(CC2)OCCCC3O)n1` (stereo unspecified), the cytotoxicity at 10 µM was determined as 4.28%.
In the case of `Cc1ccc(C2(O)CCN(Cc3nc(C)n4ccccc34)CC2)nc1`, the cytotoxicity at 10 µM was determined as 3.43%.
As for `Cc1ccsc1C(=O)N1CCC(c2nccn2Cc2ccncc2)CC1`, the cytotoxicity at 10 µM was found to be 0.535%.
Turning to `Cn1ccnc1CN1C[C@@H](CN2CCCCC2)[C@@H](CO)C1`, the cytotoxicity at 10 µM worked out at 11.7%.
Take `CCc1nccc(CN2CCCC(c3nn(C)c(=O)n3CC)C2)n1` (stereo unspecified): the cytotoxicity at 10 µM is -3.69%.
With `CN(Cc1ccccc1)C1(C(=O)O)Cc2ccccc2C1`, the cytotoxicity at 10 µM was 1.04%.
As for `CC(Cn1cncn1)NCc1nncn1C1CCCCC1` (stereo unspecified), the cytotoxicity at 10 µM is -10.4%.
As for `CCCSc1ncc(Cl)c(C(=O)NC(CCSC)C(=O)O)n1` (stereo unspecified), the cytotoxicity at 10 µM was -6.44%.
For the compound `Cc1cc(-n2cnnn2)n2ncnc2n1`, the cytotoxicity at 10 µM was -5.66%.
`CCn1ncc(NC(=O)c2cc(C3CC3)nc3c2c(C)nn3C)c1C`: the cytotoxicity at 10 µM was -3.32%.
`CCOC1CCN(C(=O)CN(C)c2cnccn2)CC1`: the cytotoxicity at 10 µM is -6.07%.
On to `O=C(c1ccc(-n2cnnn2)cc1)N1CCCC(n2ccnc2)C1` (stereo unspecified), for which the cytotoxicity at 10 µM is -24.7%.
The value for `Cc1cnn(CC2CCCN2C(=O)c2cccc(S(C)(=O)=O)c2)c1` (stereo unspecified) was -10.3%; that for `CCN(Cc1ccc2c(c1)OCO2)C(=O)NC(C)Cn1ccnc1` (stereo unspecified) was -13.2%; that for `CC(C)(C)c1noc(CCC(=O)NCC2CCS(=O)(=O)C2)n1` (stereo unspecified) was -18.1%.
As to `CN(C)c1ncccc1CNc1cc(N2CCCC2CO)ncn1` (stereo unspecified), the cytotoxicity at 10 µM was -8.48%.
Regarding `CN(Cc1nnc2n1CCC2)C(=O)c1ccc2c(c1)CCO2`, the cytotoxicity at 10 µM was -9.33%.
With `CCCS(=O)(=O)NC(C)C(=O)NCc1ccc(N2CCN(C)CC2)nc1` (stereo unspecified), the cytotoxicity at 10 µM was -20.9%.
`COc1ccccc1CC(=O)N1CCCC1Cn1nc(C)cc1C` (stereo unspecified): the cytotoxicity at 10 µM is -9.37%.
With `N#Cc1cccc(CNC(=O)Nc2cccnc2N2CCCC2)c1`, the cytotoxicity at 10 µM is -15.5%.
The value for `Cc1nc(C)n(C2CCCN(C(=O)Cc3csc(C(C)C)n3)C2)n1` (stereo unspecified) was -15.8%.
Turning to `COC(=O)C(NC(=O)COC1CCCC1)c1cc(F)ccc1F` (stereo unspecified), the cytotoxicity at 10 µM was -9.06%.
The value for `COCCCNC(=O)CN(C)C(=O)c1cc(C)ccc1N(C)C(C)C` was -4.84%.
As to `Cc1cnn(CC2CN(Cc3nccn3C)CCO2)c1` (stereo unspecified), the cytotoxicity at 10 µM is -2.06%.
Turning to `CC(=O)Nc1nc(CN2CCn3c(nnc3C3CC3)C2)cs1`, the cytotoxicity at 10 µM was -7.91%.
For `Cc1nnc(CN2CCC(N(C)Cc3nnc(C4CC4)n3C)C2)o1` (stereo unspecified), the cytotoxicity at 10 µM was -5.36%.
With `CC(C(=O)N1CCCN(c2ccc(C#N)cc2)CC1)n1ccnc1` (stereo unspecified), the cytotoxicity at 10 µM is -9.75%.
Take `COc1c(CNCc2ccc(N(C)C)nc2)c(C(C)C)nn1C`: the cytotoxicity at 10 µM is -9.75%.
As for `Cc1cc(C)c(CNC(=O)NCCOc2ccc3c(c2)CCC3)c(=O)[nH]1`, the cytotoxicity at 10 µM is -23.3%.
On to `CC(C)c1ccc(C(C)NC(=O)N2CCC(n3cncn3)CC2)cc1` (stereo unspecified), for which the cytotoxicity at 10 µM is -6.18%.
With `Cc1nc(CSCCC(=O)NCc2cccnc2N(C)C)cs1`, the cytotoxicity at 10 µM is -9.19%.
Consider `Cc1cc(C)n(C2CN(CC(O)COc3ccc(F)cc3)C2)n1` (stereo unspecified), for which the cytotoxicity at 10 µM was -10.5%.
Consider `Cc1nnc2n1CCN(C(=O)COCCOc1ccccc1)C2`, for which the cytotoxicity at 10 µM came to 0.529%.
Regarding `CCN(Cc1cccc(Cl)c1)Cn1nc(C)c2c(C)onc2c1=O`, the cytotoxicity at 10 µM was -13%.
`O=C(c1ccc(-n2cccn2)nc1)N1CCCN(c2cccnn2)CC1`: the cytotoxicity at 10 µM turned out to be 0.65%.
Take `O=C(NCCNc1ccc(C(F)(F)F)cn1)c1cncc(Br)c1`: the cytotoxicity at 10 µM stood at 2.24%.
For the compound `O=C(CCc1nccs1)N1CCN(c2ncccn2)CC1`, the cytotoxicity at 10 µM is -0.313%.
`C[C@@H](NC(=O)c1cnccn1)c1c(-c2ccc(Cl)cc2)noc1C(=O)O`: the cytotoxicity at 10 µM stood at 4.26%.
In the case of `COCC1c2c(cnn2C)CCN1Cc1cccc(C)c1` (stereo unspecified), the cytotoxicity at 10 µM came to 0.951%.
The result for `c1cnn(CCCO[C@@H]2CC[C@H]3[C@H]2OCCN3CC2CCOCC2)c1` reads 7.77%; that for `CN1Cc2cnn(CC3CCCC3)c2C(COCC2CC2)C1` (stereo unspecified), -1.6%.
Consider `c1cncc(O[C@H]2CC[C@H]3[C@H]2OCCN3C2CCC2)c1`, for which the cytotoxicity at 10 µM is -6.69%.
Turning to `Cc1cc(CCC(=O)N(C)C)nc(C2CCCCN2)n1` (stereo unspecified), the cytotoxicity at 10 µM is -2.39%.
Take `Cn1cc(N2CCC3(CCN(Cc4nccs4)C3)C2=O)cn1` (stereo unspecified): the cytotoxicity at 10 µM is 3.76%.
As for `COCCN1CCC2(CC1)CN(C(=O)N(C)C)c1ccc(C)cc12`, the cytotoxicity at 10 µM stood at 7.74%.
Turning to `CC(C)[C@H](N)CC(=O)Nc1nc(-c2cnc(N3CCOCC3)nc2)cs1`, the cytotoxicity at 10 µM is -9.8%.
